For orientation: IC50 means the midpoint of a concentration-inhibition curve. Read a low IC50 as higher potency.

For 32 compounds, IC50 results are on record in ChEMBL document CHEMBL2040816, “Design, synthesis, and structure-activity relationship studies of novel millepachine derivatives as potent antiproliferative agents” (Eur J Med Chem, 2012).

Holding throughout (assay type): functional, cell-based
Assay [1] concerns HepG2. Nature of the assay: Antiproliferative activity against human HepG2 cells after 24 hrs by MTT assay. The conditions noted are these: HepG2, 24 h. The essentials: (§1)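 MTT assay. 1 × 10⁴ cells per well were plated and incubated 24 h before dye was added (20 µL of 5 mg/mL MTT in PBS per well), then incubated until a purple precipitate formed. Precipitate dissolved in 150 µL DMSO after medium removal, then absorbance read.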
In general terms: Formazan colour is commonly taken as a measure of viable cells.

The test system of assay [2] is K562. The assay can be described thus: Antiproliferative activity against human K562 cells after 24 hrs by MTT assay. The conditions noted are these: K562, 24 h. An outline of the steps: as §1
The test system of assay [3] is SK-OV-3. The assay can be described thus: Antiproliferative activity against human SKOV3 cells after 24 hrs by MTT assay. The conditions noted are these: SK-OV-3, 24 h. The essentials: as §1
Assay [4] concerns HCT-116. The assay can be described thus: Antiproliferative activity against human HCT116 cells after 24 hrs by MTT assay. To be noted: HCT-116, 24 h. The essentials: as §1
For assay [5], the system named is HT-29. Nature of the assay: Antiproliferative activity against human HT-29 cells after 24 hrs by MTT assay. To be noted: HT-29, 24 h. An outline of the steps: as §1
Assay [6] relates to SW-620. Nature of the assay: Antiproliferative activity against human SW620 cells after 24 hrs by MTT assay. To be noted: SW-620, 24 h. An outline of the steps:
as §1

For `COc1ccc(C(=O)/C=C/c2ccc(N(C)C)cc2)c2c1C=CC(C)(C)O2`, the IC50 is 0.73 µM in assay [1]; 3.5 µM in assay [2]; 2.75 µM in assay [3]; 1.92 µM in assay [4]; 1.87 µM in assay [5]; 0.57 µM in assay [6].

As for `COc1ccc(C(=O)/C=C/c2cccc3ccccc23)c2c1C=CC(C)(C)O2`, the IC50 in assay [1], in assay [2], in assay [3], in assay [4], in assay [5] and in assay [6] was over 10 µM each time.

Regarding `COc1ccc(C(=O)/C=C/c2ccc(C(F)(F)F)cc2)c2c1C=CC(C)(C)O2`, the IC50 in assay [1], in assay [2], in assay [3], in assay [4], in assay [5] and in assay [6] was over 10 µM throughout.

As to `COc1ccc(C(=O)/C=C/c2cccc(O)c2)c2c1C=CC(C)(C)O2`, the IC50 in assay [1], in assay [2], in assay [3], in assay [4], in assay [5] and in assay [6] was over 10 µM each time.

Regarding `COc1ccc(C(=O)/C=C/c2ccccc2Cl)c2c1C=CC(C)(C)O2`, the IC50 in assay [1], in assay [2], in assay [3], in assay [4], in assay [5] and in assay [6] was over 10 µM in each case.

As for `COc1ccc(C(=O)/C=C/c2ccc(-c3ccccc3)cc2)c2c1C=CC(C)(C)O2`, the IC50 in assay [1], in assay [2], in assay [3], in assay [4], in assay [5] and in assay [6] was over 10 µM throughout.

As for `CCOc1cc(/C=C/C(=O)c2ccc(OC)c3c2OC(C)(C)C=C3)ccc1O`, the IC50 in assay [1], in assay [2], in assay [3], in assay [4], in assay [5] and in assay [6] was over 10 µM in each case.

On to `COc1ccc(C(=O)/C=C/c2ccco2)c2c1C=CC(C)(C)O2`, for which the IC50 in assay [1], in assay [2], in assay [3], in assay [4], in assay [5] and in assay [6] was over 10 µM throughout.

Turning to `COc1ccc(C(=O)/C=C/c2ccc3ccccc3c2)c2c1C=CC(C)(C)O2`, the IC50 in assay [1] is 0.21 µM; in assay [2] it was 3.67 µM; in assay [3] it was 7.65 µM; in assay [4] it was 5.82 µM; in assay [5] it was 4.48 µM; in assay [6], 2.14 µM.

With `COc1ccc(C(=O)/C=C/c2cccc(Cl)c2)c2c1C=CC(C)(C)O2`, the IC50 in assay [1], in assay [2], in assay [3], in assay [4], in assay [5] and in assay [6] was over 10 µM throughout.

In the case of `COc1ccc(C(=O)/C=C/c2cccc(F)c2)c2c1C=CC(C)(C)O2`, the IC50 in assay [1], in assay [2], in assay [3], in assay [4], in assay [5] and in assay [6] was over 10 µM in each case.

As for `COc1ccc(/C=C/C(=O)c2ccc(OC)c3c2OC(C)(C)C=C3)c(F)c1`, the IC50 is 7.56 µM in assay [1]; over 10 µM in assay [2]; 4.88 µM in assay [3]; over 10 µM in assay [4]; over 10 µM in assay [5]; 6.57 µM in assay [6].

For the compound `COc1ccc(C(=O)/C=C/c2ccccc2)c2c1C=CC(C)(C)O2`, the IC50 in assay [1], in assay [2], in assay [3], in assay [4], in assay [5] and in assay [6] was over 10 µM throughout.

Turning to `COc1ccc(C(=O)/C=C/c2ccc(Cl)cc2)c2c1C=CC(C)(C)O2`, the IC50 in assay [1], in assay [2], in assay [3], in assay [4], in assay [5] and in assay [6] was over 10 µM throughout.

Consider `COc1ccc(C(=O)/C=C/c2ccc([N+](=O)[O-])cc2)c2c1C=CC(C)(C)O2`, for which the 50% inhibitory concentration (IC50) in assay [1] is 2.61 µM; in assay [2], 7.77 µM; in assay [3] it was 3.42 µM; in assay [4] it was 8.88 µM; in assay [5], 3.73 µM; in assay [6], 3.52 µM.

For `COc1ccc(C(=O)/C=C/c2cccc(C(F)(F)F)c2)c2c1C=CC(C)(C)O2`, the IC50 in assay [1] was over 10 µM; in assay [2], 7.85 µM; in assay [3], 9.33 µM; in assay [4], 9.71 µM; in assay [5], 9.05 µM; in assay [6], 7.87 µM.

As for `COc1cc(/C=C/C(=O)c2ccc(OC)c3c2OC(C)(C)C=C3)cc(OC)c1O`, the IC50 in assay [1], in assay [2], in assay [3], in assay [4], in assay [5] and in assay [6] was over 10 µM each time.

Take `COc1ccc(C(=O)/C=C/c2cccs2)c2c1C=CC(C)(C)O2`: the IC50 in assay [1], in assay [2], in assay [3], in assay [4], in assay [5] and in assay [6] was over 10 µM throughout.

In the case of `COc1ccc(C(=O)/C=C/c2cc(Cl)ccc2O)c2c1C=CC(C)(C)O2`, the IC50 was 6.64 µM in assay [1]; 5.51 µM in assay [2]; 6.27 µM in assay [3]; 5.24 µM in assay [4]; 4.97 µM in assay [5]; 4.23 µM in assay [6].

As for `COc1ccc(C(=O)/C=C/c2ccc3ccccc3n2)c2c1C=CC(C)(C)O2`, the IC50 came out at 4.28 µM in assay [1]; 3.02 µM in assay [2]; 2.35 µM in assay [3]; 4.53 µM in assay [4]; 3.79 µM in assay [5]; 2.25 µM in assay [6].

In the case of `COc1ccc(C(=O)/C=C/c2ccsc2)c2c1C=CC(C)(C)O2`, the half-inhibitory concentration (IC50) in assay [1], in assay [2], in assay [3], in assay [4], in assay [5] and in assay [6] was over 10 µM each time.

Take `COc1ccc(C(=O)/C=C/c2ccc(N3CCCC3)cc2)c2c1C=CC(C)(C)O2`: the IC50 in assay [1] was found to be 4.74 µM; in assay [2], 6.18 µM; in assay [3], 7.37 µM; in assay [4], 8.59 µM; in assay [5], 8.36 µM; in assay [6], 7.15 µM.

For the compound `COc1ccc(C(=O)/C=C/c2ccc(O)c(Br)c2)c2c1C=CC(C)(C)O2`, the IC50 in assay [1], in assay [2], in assay [3], in assay [4], in assay [5] and in assay [6] was over 10 µM throughout.

Take `COc1ccccc1/C=C/C(=O)c1ccc(OC)c2c1OC(C)(C)C=C2`: the IC50 in assay [1], in assay [2], in assay [3], in assay [4], in assay [5] and in assay [6] was over 10 µM in each case.

For the compound `COc1cc(OC)c(OC)cc1/C=C/C(=O)c1ccc(OC)c2c1OC(C)(C)C=C2`, the IC50 in assay [1], in assay [2], in assay [3], in assay [4], in assay [5] and in assay [6] was over 10 µM throughout.

As for `COc1ccc(C(=O)/C=C/c2cc(OC)c(OC)c(OC)c2)c2c1C=CC(C)(C)O2`, the IC50 in assay [1] was over 10 µM; in assay [2] it was over 10 µM; in assay [3] it was 9.7 µM; in assay [4], 7.65 µM; in assay [5], over 10 µM; in assay [6], 9.15 µM.

Regarding `COc1ccc(C(=O)/C=C/c2ccc(Br)cc2)c2c1C=CC(C)(C)O2`, the IC50 in assay [1], in assay [2], in assay [3], in assay [4], in assay [5] and in assay [6] was over 10 µM each time.

Take `COc1ccc(C(=O)/C=C/c2cccc([N+](=O)[O-])c2)c2c1C=CC(C)(C)O2`: the IC50 is 2.83 µM in assay [1]; 5.87 µM in assay [2]; 9.72 µM in assay [3]; 8.05 µM in assay [4]; 4.26 µM in assay [5]; 4.09 µM in assay [6].

As to `COc1ccc(C(=O)/C=C/c2ccc(O)cc2)c2c1C=CC(C)(C)O2`, the IC50 in assay [1], in assay [2], in assay [3], in assay [4], in assay [5] and in assay [6] was over 10 µM each time.

Turning to `COc1ccc(C(=O)/C=C/c2ccc(N(c3ccccc3)c3ccccc3)cc2)c2c1C=CC(C)(C)O2`, the IC50 in assay [1], in assay [2], in assay [3], in assay [4], in assay [5] and in assay [6] was over 10 µM each time.

In the case of `COc1cccc(/C=C/C(=O)c2ccc(OC)c3c2OC(C)(C)C=C3)c1`, the IC50 in assay [1] is over 10 µM; in assay [2], over 10 µM; in assay [3], 9.36 µM; in assay [4], over 10 µM; in assay [5], over 10 µM; in assay [6], over 10 µM.

`COc1ccc(/C=C/C(=O)c2ccc(OC)c3c2OC(C)(C)C=C3)cn1`: the IC50 in assay [1], in assay [2], in assay [3], in assay [4], in assay [5] and in assay [6] was over 10 µM throughout.
